No end group written: not given here.
Assays:
alpha 5 beta 1 integrin [1] = biological target: T1, alpha 5 beta 1 integrin (Homo sapiens, UniProt P05556+P08648); assay type: binding
alpha v beta 3 integrin = alpha v beta 3 integrin (Homo sapiens, UniProt P05106+P06756); assay type: binding
Summary of the method: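 Human placental αvβ3 (octyl glucoside extract with 1 mM MnCl2 and 1 mM CaCl2) coated in microtiter wells. Phage incubated 1 h at room temperature, then washed five times. Bound phage infected K91kan bacteria for 10 min at 37°C, then grown in Terrific broth with tetracycline and kanamycin (30 min at 37°C, then overnight at room temperature with shaking). Bacterial growth read as A600.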

[2] = biological target: alpha IIb beta 3 integrin (Homo sapiens, UniProt P05106+P08514); assay: Binding to wells coated with alpha IIb beta 3 integrin
alpha 5 beta 1 integrin [3] = biological target: alpha 5 beta 1 integrin (UniProt G3HZ55+P08648); assay: Cell attachment assay: B2/a27 cells on fibronectin; assay type: cell-based, human
alpha 5 beta 1 integrin [4] = biological target: T1, alpha 5 beta 1 integrin; assay type: binding; details: control peptide; not shown
alpha 5 beta 1 integrin [5] = biological target: T1, alpha 5 beta 1 integrin; assay type: binding; details: unrelated cyclic control peptide

T1 sequence (P08648 42-894 limits assumed): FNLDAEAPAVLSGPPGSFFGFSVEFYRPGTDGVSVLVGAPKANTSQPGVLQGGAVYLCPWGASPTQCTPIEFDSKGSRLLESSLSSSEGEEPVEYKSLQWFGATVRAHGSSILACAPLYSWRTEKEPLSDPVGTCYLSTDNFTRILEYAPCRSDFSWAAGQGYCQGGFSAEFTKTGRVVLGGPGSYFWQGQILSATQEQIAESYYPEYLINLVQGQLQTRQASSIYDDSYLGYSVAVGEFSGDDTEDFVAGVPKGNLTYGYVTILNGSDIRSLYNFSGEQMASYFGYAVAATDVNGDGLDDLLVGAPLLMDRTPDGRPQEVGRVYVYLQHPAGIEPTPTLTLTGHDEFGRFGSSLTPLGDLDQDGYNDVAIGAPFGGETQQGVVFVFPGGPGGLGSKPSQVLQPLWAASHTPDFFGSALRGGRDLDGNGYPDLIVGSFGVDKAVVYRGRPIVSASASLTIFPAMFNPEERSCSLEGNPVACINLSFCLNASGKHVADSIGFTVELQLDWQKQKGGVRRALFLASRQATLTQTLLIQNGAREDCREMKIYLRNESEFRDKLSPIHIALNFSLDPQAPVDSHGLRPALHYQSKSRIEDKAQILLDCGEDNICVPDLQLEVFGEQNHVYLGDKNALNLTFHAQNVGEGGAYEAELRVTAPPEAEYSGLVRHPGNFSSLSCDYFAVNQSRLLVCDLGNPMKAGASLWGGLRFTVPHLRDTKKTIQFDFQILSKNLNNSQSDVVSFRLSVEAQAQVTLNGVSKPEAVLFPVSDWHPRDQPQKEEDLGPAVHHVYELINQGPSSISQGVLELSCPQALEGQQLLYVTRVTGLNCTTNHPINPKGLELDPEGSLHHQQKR
T1 sequence (P08648 895-1049 limits assumed): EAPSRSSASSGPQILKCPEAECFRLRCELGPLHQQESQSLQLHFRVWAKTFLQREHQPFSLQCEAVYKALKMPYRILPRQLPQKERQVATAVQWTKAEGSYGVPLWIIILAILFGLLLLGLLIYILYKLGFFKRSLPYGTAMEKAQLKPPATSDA
T1 sequence (P05556 21-798): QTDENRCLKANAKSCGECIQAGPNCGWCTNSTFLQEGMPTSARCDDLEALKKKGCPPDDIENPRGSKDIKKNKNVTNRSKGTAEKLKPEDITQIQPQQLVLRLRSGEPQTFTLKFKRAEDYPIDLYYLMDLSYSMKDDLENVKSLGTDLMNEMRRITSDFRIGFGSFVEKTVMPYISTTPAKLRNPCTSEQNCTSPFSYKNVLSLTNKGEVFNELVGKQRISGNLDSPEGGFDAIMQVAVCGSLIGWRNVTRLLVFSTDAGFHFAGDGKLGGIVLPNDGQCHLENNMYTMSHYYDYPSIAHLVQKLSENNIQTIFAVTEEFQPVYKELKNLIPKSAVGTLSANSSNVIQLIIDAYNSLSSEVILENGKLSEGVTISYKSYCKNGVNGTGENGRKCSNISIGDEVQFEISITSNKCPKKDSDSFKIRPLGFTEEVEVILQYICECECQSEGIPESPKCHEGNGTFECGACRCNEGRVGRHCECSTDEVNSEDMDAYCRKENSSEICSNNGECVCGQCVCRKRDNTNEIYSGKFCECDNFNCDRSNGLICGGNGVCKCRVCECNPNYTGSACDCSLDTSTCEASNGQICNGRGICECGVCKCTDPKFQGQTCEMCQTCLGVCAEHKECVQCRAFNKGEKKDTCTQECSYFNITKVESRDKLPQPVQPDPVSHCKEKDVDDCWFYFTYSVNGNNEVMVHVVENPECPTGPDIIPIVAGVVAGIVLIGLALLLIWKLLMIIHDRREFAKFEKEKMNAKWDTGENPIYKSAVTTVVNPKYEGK
Sequence of alpha 5 beta 1 integrin (UniProt G3HZ55+P08648) (P08648 42-894 limits assumed): as the sequence (P08648 42-894 limits assumed) above
Sequence of alpha 5 beta 1 integrin (UniProt G3HZ55+P08648) (P08648 895-1049 limits assumed): as the sequence (P08648 895-1049 limits assumed) above
Sequence of alpha 5 beta 1 integrin (UniProt G3HZ55+P08648) (G3HZ55 21-798): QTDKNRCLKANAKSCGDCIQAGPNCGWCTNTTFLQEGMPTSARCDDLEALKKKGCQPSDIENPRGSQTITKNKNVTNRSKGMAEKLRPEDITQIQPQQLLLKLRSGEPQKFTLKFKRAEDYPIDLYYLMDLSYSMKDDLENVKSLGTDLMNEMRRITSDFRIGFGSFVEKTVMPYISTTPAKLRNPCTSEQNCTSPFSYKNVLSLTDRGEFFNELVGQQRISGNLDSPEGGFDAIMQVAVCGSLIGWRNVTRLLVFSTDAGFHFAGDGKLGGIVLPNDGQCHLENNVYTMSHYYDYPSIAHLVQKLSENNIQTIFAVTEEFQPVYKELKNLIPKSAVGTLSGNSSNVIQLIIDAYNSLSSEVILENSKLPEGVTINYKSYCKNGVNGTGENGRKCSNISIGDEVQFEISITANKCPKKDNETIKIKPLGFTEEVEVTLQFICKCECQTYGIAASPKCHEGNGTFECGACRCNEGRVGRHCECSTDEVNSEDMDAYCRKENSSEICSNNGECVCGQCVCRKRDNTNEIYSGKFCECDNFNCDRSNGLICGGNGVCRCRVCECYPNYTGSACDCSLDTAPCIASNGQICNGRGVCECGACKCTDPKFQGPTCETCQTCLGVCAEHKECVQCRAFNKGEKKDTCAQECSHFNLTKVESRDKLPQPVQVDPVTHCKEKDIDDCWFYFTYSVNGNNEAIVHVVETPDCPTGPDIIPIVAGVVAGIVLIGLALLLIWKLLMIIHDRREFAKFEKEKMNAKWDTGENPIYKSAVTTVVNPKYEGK
Sequence of alpha IIb beta 3 integrin (P08514 32-887 limits assumed): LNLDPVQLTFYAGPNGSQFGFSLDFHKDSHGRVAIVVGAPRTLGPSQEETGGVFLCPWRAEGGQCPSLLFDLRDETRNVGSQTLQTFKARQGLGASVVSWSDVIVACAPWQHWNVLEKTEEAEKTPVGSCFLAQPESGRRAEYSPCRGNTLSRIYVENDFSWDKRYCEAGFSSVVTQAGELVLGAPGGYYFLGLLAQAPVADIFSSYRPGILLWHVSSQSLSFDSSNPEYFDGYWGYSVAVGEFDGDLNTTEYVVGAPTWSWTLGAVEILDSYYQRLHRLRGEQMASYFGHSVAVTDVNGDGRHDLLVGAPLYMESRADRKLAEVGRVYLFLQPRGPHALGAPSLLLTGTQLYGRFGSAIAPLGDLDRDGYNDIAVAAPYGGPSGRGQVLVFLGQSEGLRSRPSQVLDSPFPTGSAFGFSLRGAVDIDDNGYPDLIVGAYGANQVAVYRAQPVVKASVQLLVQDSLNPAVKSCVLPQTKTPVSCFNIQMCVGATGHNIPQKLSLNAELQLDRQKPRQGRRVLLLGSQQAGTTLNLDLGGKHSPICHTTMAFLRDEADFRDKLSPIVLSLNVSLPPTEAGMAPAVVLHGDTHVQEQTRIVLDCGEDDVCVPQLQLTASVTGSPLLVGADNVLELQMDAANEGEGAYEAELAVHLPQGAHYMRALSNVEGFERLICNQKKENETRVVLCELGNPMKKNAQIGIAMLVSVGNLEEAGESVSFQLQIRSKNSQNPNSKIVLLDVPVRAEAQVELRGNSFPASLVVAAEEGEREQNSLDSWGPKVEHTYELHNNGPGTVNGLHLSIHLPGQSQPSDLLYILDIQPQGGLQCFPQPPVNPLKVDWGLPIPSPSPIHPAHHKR
Sequence of alpha IIb beta 3 integrin (P05106 27-788): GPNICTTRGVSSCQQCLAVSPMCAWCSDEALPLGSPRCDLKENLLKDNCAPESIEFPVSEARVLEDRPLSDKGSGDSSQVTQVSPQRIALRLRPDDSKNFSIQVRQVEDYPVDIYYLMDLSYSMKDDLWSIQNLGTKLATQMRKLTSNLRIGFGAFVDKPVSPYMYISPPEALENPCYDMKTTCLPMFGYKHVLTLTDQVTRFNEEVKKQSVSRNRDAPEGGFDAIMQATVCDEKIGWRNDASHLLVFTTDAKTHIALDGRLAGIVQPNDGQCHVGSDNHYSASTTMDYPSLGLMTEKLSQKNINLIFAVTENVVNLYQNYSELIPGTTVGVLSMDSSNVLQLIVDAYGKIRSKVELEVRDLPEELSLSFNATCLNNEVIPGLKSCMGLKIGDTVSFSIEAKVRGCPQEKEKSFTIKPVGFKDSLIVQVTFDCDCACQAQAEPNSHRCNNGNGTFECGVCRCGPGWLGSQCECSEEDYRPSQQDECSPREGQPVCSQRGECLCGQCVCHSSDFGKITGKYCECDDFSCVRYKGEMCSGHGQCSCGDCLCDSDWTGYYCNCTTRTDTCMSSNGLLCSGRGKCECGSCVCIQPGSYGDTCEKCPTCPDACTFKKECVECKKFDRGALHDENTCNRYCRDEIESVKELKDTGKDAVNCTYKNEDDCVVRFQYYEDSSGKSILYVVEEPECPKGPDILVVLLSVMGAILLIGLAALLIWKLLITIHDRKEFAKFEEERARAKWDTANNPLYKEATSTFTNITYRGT

Row | Substance | Binding of phage clone to microtiter wells coated with alpha 5 beta 1 (alpha 5 beta 1 integrin [1]) | also measured
1 | VFSIAHE (disulfide (positions not given here)) | significantly over the background | –
2 | RGAPRAW (disulfide (positions not given here)) | bound weakly | –
3 | RRETAWA (disulfide (positions not given here)) [RRETAWA-phage] | avidly | Binding of phage clone to microtiter wells coated with alpha v beta 3 (alpha v beta 3 integrin): only weakly; Binding to the alpha IIb beta 3 integrin [2]: did not bind
4 | GRGESP [reference compound] | – | Effect on alpha 5 beta 1-mediated cell attachment to fibronectin (alpha 5 beta 1 integrin [3]; control peptide): no effect; Effect on binding of RRETAWA-containing phage to alpha 5 beta 1 (alpha 5 beta 1 integrin [4]): no effect
5 | GA*CSPYFLRLC*GA (disulfide) | – | Effect on binding of 125I-labeled fibronectin to alpha 5 beta 1 (alpha 5 beta 1 integrin [5]): no significant effect
6 | STSDVGG (disulfide (positions not given here)) | significantly over the background | –
7 | VRLNSLA (disulfide) | significantly over the background | –
8 | GACRRETAWACGA [GACRRETAWACGA not cyclized] | – | Activity of peptide not cyclized by oxidation (alpha 5 beta 1 integrin [3]; relative to cyclic *CRRETAWAC*): reduced activity
9 | TLVPSRS (disulfide (positions not given here)) | significantly over the background | –
